Measured values reported in ChEMBL document CHEMBL4014282 (Eur J Med Chem, 2017).
≈ marks a conversion by molar mass, not a printed value.

Columns and labels:
[1] = Stability of the compound in polysorbate80/poloxamer188 formulation using liquid sample at 1 mg/ml at 5 degC after 30 days by UV-HPLC method; assay type: physicochemical; settings: 720 h
In short: (§1)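 Intravenous-type dosage solution: API at 1 mg/mL in water for injection containing polysorbate 80 and poloxamer 188 (5 mg/mL each). API dissolved in the surfactants at 70–80 °C, hot water added slowly, then cooled to ambient. Stored at 5 or 25 °C; stability followed by HPLC over 30 days.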

MDA-MB-231 = experiment: Antiproliferative activity against human MDA-MB-231 cells after 72 hrs by CellTiter-Glo luminescent assay; assay type: functional, cell-based; settings: MDA-MB-231, 72 h
In short: (§2)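 Cells seeded at 2 x 10⁴/well, rested 24 h, then exposed to increasing concentrations or DMSO vehicle for 72 h. MDA-MB-231 grown in RPMI 1640 with 10% FCS; U2OS grown in DMEM + GlutaMAX with 10% FCS; both at 37°C, 5% CO₂. Viable cells read by ATP luminescence, triplicate wells. IC₅₀ from fitted dose-response curves, mean ± SD of at least 3 independent experiments.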

[2] = Fraction unbound in mouse plasma at 5 uM by LC-MS/MS method; assay type: ADME, cell-free
In short: (§3)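 Equilibrium dialysis across a semi-permeable membrane, buffer (pH 7.4) on one side and 100% species-specific plasma on the other. Test compound at 5 μM with 0.5% final DMSO, 37 °C. Both sides sampled at equilibrium and quantified by LC-MS/MS against matrix-matched standard curves. %fu from duplicate incubations, with a control compound in each run.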

[3] = Stability in rat plasma assessed as compound remaining at 1 uM after 120 mins by LC-MS/MS method; assay type: ADME, cell-free; settings: read-out: Stability
In short: (§4)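 Rat or mouse plasma, pH adjusted to 7.4 if needed, spiked with compound at 1 µM (2.5% final DMSO) at 37 °C. Stopped at 0, 15, 30, 60 and 120 min with methanol containing internal standard. Parent measured by LC-MS/MS peak-area ratio and expressed as percent remaining relative to 0 min.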

[4] = Stability of the compound in PEG400 using liquid sample at 5 mg/ml at 5 degC after 30 days by UV-HPLC method; assay type: physicochemical; settings: 720 h
[5] = Stability of the compound in polysorbate80/poloxamer188 formulation using liquid sample at 1 mg/ml at 25 degC after 30 days by UV-HPLC method; assay type: physicochemical; settings: 720 h; in short: as §1
[6] = Stability of the compound in PEG8000 formulation using solid sample at 5 mg/ml at 5 degC after 30 days by UV-HPLC method; assay type: physicochemical; settings: 720 h
In short: (§5)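 Solid tablets cast from hot melt: API dissolved in melted PEG8000 at 90–100 °C with stirring, or first dissolved in PEG400 and then mixed into melted PEG8000, giving a formulation containing 10% PEG400. Stored at 5 or 25 °C, degradation assessed by HPLC over 30 days, with one reading at 33 days.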

[7] = Intrinsic clearance in Sprague-Dawley rat liver microsomes assessed per mg protein at 3 uM preincubated for 45 mins followed by NADPH addition by LC-MS/MS method
U2OS [8] = experiment: Antiproliferative activity against human U2OS cells after 72 hrs by CellTiter-Glo luminescent assay; assay type: functional, cell-based; in short: as §2
[9] = Fraction unbound in rat plasma at 5 uM by LC-MS/MS method; assay type: ADME, cell-free; in short: as §3
U2OS [10] = experiment: Cell cycle arrest in human U2OS cells assessed as accumulation at G2/M phase after 24 hrs by propidium iodide staining based flow cytometric method; assay type: functional
In short: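 Exponentially growing U2OS cells treated 24 h with compound or DMSO vehicle. Cells collected, PBS-washed and fixed in ice-cold 70% methanol. About 1 million cells stained 30 min at 37 °C with propidium iodide (1%) plus RNase A (2.5%) in PBS, then analysed by flow cytometry. Phase percentages given as mean ± SD of two independent experiments.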

[11] = Stability of the compound in PEG400 using liquid sample at 5 mg/ml at 25 degC after 30 days by UV-HPLC method; assay type: physicochemical; settings: 720 h
[12] = Stability in simulated gastric fluid at pH 1.2 assessed as compound remaining at 1 uM after 120 mins by LC-MS/MS method
In short: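 Simulated gastric fluid (HCl, NaCl, pepsin; pH 1.2), compound at 1 μM with 2.5% final DMSO, 37 °C. Quenched at 0, 15, 30, 60 and 120 min with methanol containing internal standard. Parent quantified by LC-MS/MS peak-area ratio and expressed as percent remaining versus 0 min.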

[13] = Thermodynamic solubility of the compound in phosphate buffered saline at pH 7.4 at 1 mg sonicated for 10 mins measured after 12 hrs by HPLC method; assay type: physicochemical; settings: read-out: Therm_solubility
In short: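 Centrifuged until clear, and supernatant analysed by HPLC at 254 nm. Concentration derived from a linear (Y = aX) calibration of MeCN dilutions at 10–100 µg/mL. Measured at 22 °C.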

[14] = Stability in mouse plasma assessed as compound remaining at 1 uM after 120 mins by LC-MS/MS method; assay type: ADME, cell-free; settings: read-out: Stability; in short: as §4
[15] = Stability of the compound in PEG8000 formulation using solid sample at 5 mg/ml at 25 degC after 33 days by UV-HPLC method; assay type: physicochemical; settings: 792 h; in short: as §5
[16] = Intrinsic clearance in CD1 mouse liver microsomes assessed per mg protein at 3 uM preincubated for 45 mins followed by NADPH addition by LC-MS/MS method
[17] = Stability of the compound in PEG8000/10% PEG400 formulation using solid sample assessed as compound degradation at 5 mg/ml at 25 degC after 33 days by UV-HPLC method; assay type: physicochemical; settings: read-out: Drug degradation; in short: as §5
[18] = Stability of the compound in PEG400 using liquid sample at 10 mg/ml at 25 degC after 30 days by UV-HPLC method; assay type: physicochemical; settings: 720 h
In short: (§6)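 API dissolved in PEG400 at 70–80 °C with vortexing to a clear solution at 10 mg/mL. Stored at 5 or 25 °C and checked for degradation by HPLC over 30 days.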

[19] = Stability of the compound in PEG8000/10% PEG400 formulation using solid sample at 5 mg/ml at 5 degC after 30 days by UV-HPLC method; assay type: physicochemical; settings: 720 h; in short: as §5
[20] = Stability of the compound in PEG400 using liquid sample at 10 mg/ml at 5 degC after 30 days by UV-HPLC method; assay type: physicochemical; settings: 720 h; in short: as §6
[21] = Aqueous solubility of the compound; assay type: physicochemical; settings: buffer

Row | IC50 (MDA-MB-231) | fraction unbound at 5 µM [2] | remaining at 2 h, 1 µM [3] | CLH [7] | IC50 (U2OS [8]) | fraction unbound at 5 µM [9] | remaining at 2 h, 1 µM [14] | SMILES | Stability [12] | other results
1 | 3200 nM | 0.141 | 116% | 28 mL/min | 2100 nM | 0.111 | 117% | COc1cc(OC)c2c(c1Cl)O[C@]1(C2=O)C(NCc2ccccc2)=CC(=O)C[C@H]1C | 52% | Stability [1]: Stable; Stability [4]: Stable; Stability [5]: Unstable; Stability [6]: Stable; Activity (U2OS [10]): Dose-dependent effect; Stability [11]: Stable; solubility thermodynamic at 12 h [13]: 62 µg/mL (≈ 145 µM); Stability [15]: Stable
2 | 1400 nM | 0.043 | 102% | 59.1 mL/min | 1200 nM | 0.014 | 87% | COc1cc(OC)c2c(c1Cl)O[C@]1(C2=O)C(OCc2ccccc2)=C/C(=N/O)C[C@H]1C | 81% | Stability [1]: Stable; Stability [4]: Stable; Stability [5]: Stable; Stability [6]: Stable; Stability [11]: Stable; solubility thermodynamic at 12 h [13]: 3 µg/mL (≈ 6.76 µM); Stability [15]: Stable
3 | 1700 nM | 0.112 | 101% | 45 mL/min | 1300 nM | 0.027 | 91% | COc1cc(OC)c2c(c1Cl)O[C@]1(C2=O)C(OCc2ccccc2)=CC(=O)C[C@H]1C | 62% | degraded at 792 h, 5 mg/ml [17]: 4%; Stability [18]: Stable; Stability [19]: Stable; Stability [5]: Unstable; solubility thermodynamic at 12 h [13]: 0.3 µg/mL (≈ 0.7 µM); Stability [20]: Stable
4 | 17100 nM | – | – | – | 13700 nM | – | – | COc1cc(OC)c2c(c1Cl)O[C@]1(C2=O)C(O[C@H](C)c2ccccc2)=CC(=O)C[C@H]1C | – | solubility [21]: Insoluble
5 | 7100 nM | – | – | – | 1600 nM | – | – | COc1cc(OC)c2c(c1Cl)O[C@]1(C2=O)C(O[C@@H](C)c2ccccc2)=CC(=O)C[C@H]1C | – | solubility [21]: Insoluble
6 | 3500 nM | 0.087 | 106% | – | 1900 nM | 0.06 | 104% | COc1cc(OC)c2c(c1Cl)O[C@]1(C2=O)C(N(C)Cc2ccccc2)=CC(=O)C[C@H]1C | 15% | –
7 | 1700 nM | 0.018 | 89% | 60.2 mL/min | 1300 nM | 0.018 | 102% | COc1cc(OC)c2c(c1Cl)O[C@]1(C2=O)C(OCc2ccc(C)cc2)=CC(=O)C[C@H]1C | 68% | –

More lines, now with the values behind:

Row | SMILES | IC50 (MDA-MB-231) | fraction unbound at 5 µM [2] | remaining at 2 h, 1 µM [3] | CLH [7] | IC50 (U2OS [8]) | fraction unbound at 5 µM [9] | remaining at 2 h, 1 µM [14] | Stability [12] | other results
8 | COc1cc(OC)c2c(c1Cl)O[C@]1(C2=O)C(OCc2ccc(F)cc2)=CC(=O)C[C@H]1C | – | – | – | 30.7 mL/min | – | – | – | – | CLH [16]: 17.4 mL/min
9 | COc1cc(OC)c2c(c1Cl)O[C@]1(C2=O)C(NCc2ccc(C)cc2)=CC(=O)C[C@H]1C | 8200 nM | 0.11 | 111% | – | 6900 nM | 0.055 | 107% | 54% | –
10 | COC1=CC(=O)C[C@@H](C)[C@]12Oc1c(Cl)c(OC)cc(OC)c1C2=O [GRISEOFULVIN] | – | 0.427 | 107% | – | – | 0.216 | 107% | 73% | Activity (U2OS [10]): Dose-dependent effect
11 | COc1cc(OC)c2c(c1Cl)O[C@]1(C2=O)C(NCc2ccc(F)cc2)=CC(=O)C[C@H]1C | 5200 nM | 0.132 | 92% | – | 2600 nM | 0.094 | 108% | 54% | –
